Most compounds without a hit are left out; they make up all but 2.2% or so of the library.
PABP1 MLLE inh: inhibitors of PABP1 MLLE–PAM2 peptide binding, primary screen, biochemical, fluorescence polarization, FITC-PAM2, GST-MLLE; Polyadenylate-binding protein 1 (Homo sapiens), P11940; inhibition, % at 20 µM; 0.36% of 360,000 active; AID 588489, 2011; in the data active means inhibition above about 35%, passing the limit was not always enough;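 further: plate controls were DMSO wells with GST-MLLE for no effect and wells lacking GST-MLLE protein for full effect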
Target sequence (P11940 whole entry, looked up): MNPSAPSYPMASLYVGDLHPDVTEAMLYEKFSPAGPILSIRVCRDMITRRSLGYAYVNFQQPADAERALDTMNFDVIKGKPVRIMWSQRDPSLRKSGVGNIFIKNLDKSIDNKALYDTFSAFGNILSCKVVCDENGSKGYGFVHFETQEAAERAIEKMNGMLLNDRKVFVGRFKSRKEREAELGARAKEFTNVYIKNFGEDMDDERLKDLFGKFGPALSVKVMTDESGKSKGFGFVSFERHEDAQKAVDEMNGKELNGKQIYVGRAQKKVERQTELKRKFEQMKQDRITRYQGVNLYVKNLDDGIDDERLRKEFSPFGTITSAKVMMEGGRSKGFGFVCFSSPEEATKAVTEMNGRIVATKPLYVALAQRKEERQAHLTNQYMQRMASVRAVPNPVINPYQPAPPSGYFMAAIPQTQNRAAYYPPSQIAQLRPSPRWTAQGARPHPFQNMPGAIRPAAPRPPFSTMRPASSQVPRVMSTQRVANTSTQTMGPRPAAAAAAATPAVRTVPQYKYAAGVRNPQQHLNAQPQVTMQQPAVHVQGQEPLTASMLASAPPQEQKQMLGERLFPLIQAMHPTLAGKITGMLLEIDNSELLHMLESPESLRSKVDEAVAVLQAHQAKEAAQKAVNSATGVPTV
IMP-1 inh: IMP-1 metallo-beta-lactamase inhibitors, primary screen, biochemical, epi-absorbance readout, Pseudomonas aeruginosa enzyme. purified IMP-1, nitrocefin hydrolysis, epi-absorbance fluorescence. inhibition, % at 5.6 µM. 0.45% of 290,000 active. AID 1556, 2009;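 active means inhibition above the mean plus 3 SD of all compounds in the same screening run, cut at about 4.5% in these data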;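 further: 0% = IMP-1 with DMSO and 100% = DMSO wells lacking enzyme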
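Test system: recombinant IMP-1 enzyme, purified / Medium: HEPES buffer pH 7.1 with ZnSO4 and Brij 35 / Doses: single dose, 5.6 µM / Times: 25 °C, 15 min preincubation, 25 min reaction / Detection: Epi-absorbance via hydrolysed-nitrocefin quenching of white-plate fluorescence, 480/530 nm, EDTA stop / Evaluation: percent inhibition from optical density relative to buffer-blank wells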
PABP FP inh: PABP poly(A) RNA binding inhibitors, primary screen, biochemical, fluorescence polarization, uHTS; Polyadenylate-binding protein 1 (Homo sapiens), P11940; calls only at 35 µM; 1% of 290,000 active;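 further: calls also rest on retests at 20 µM and on dose response follow-up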
eIF4H inh: human eIF4H binding inhibitors, primary screen, translation initiation inhibitor project, biochemical, uHTS, fluorescence polarization; AID 2012, 2009; inhibition, % at 35 µM; Eukaryotic translation initiation factor 4H (Homo sapiens), Q15056; 0.94% of 290,000 active; eIF4H fluorescence polarization binding assay;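 further: calls also rest on retests at 20 µM and on dose response follow-up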
VIM-2 inh: VIM-2 metallo-beta-lactamase inhibitors, primary screen, biochemical, epi-absorbance readout, Pseudomonas aeruginosa enzyme; purified VIM-2, nitrocefin hydrolysis, epi-absorbance fluorescence; 0.89% of 290,000 active; AID 1527, 2009; inhibition, % at 5.6 µM;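 active means inhibition above the mean of all tested compounds plus 3 SD, cutoff set per screening run, cut at about 7.5% in these data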;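 further: red hydrolysis product quenches plate fluorescence so inhibitors raise well fluorescence; 0% = enzyme with DMSO and 100% = DMSO without enzyme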
Numbers without * were called inactive; i = inactive; ? = inconclusive; . = not tested or not shown; + = active, no number. Unless noted, how the calls were made is not given here.

SMILES | PABP1 MLLE inh | IMP-1 inh | PABP FP inh | eIF4H inh | VIM-2 inh
O=C(CSc1ncn[nH]1)NCc1ccccc1Cl | 11.5 | -1.9 | i | -3.9 | 1.1
COc1ccc(-c2onc3ccc(Cl)cc23)cc1 | 24.0 | -1.9 | + | 50.6* | -0.7
Nc1nonc1C(=O)NCCN=Cc1cc(Cc2ccccc2)cc(Br)c1O | 7.1 | 8.7* | i | -0.2 | -4.2
CN(C)c1oc(-c2ccccc2[N+](=O)[O-])nc1C#N | 42.2* | -1.4 | i | -6.4 | -1.6
Cc1ccc2c(c1)-c1c(ssc1=S)C(C)(C)N2C(=O)CSC1=NCCS1 | 31.5 | -2.4 | i | -0.8 | -0.4
Cc1ccc(NCC(=O)Nc2ccc(F)c(Cl)c2)cc1S(=O)(=O)N1CCOCC1 | -1.9 | . | . | . | .
Cc1ccc(/C([O-])=C(/C(=S)NCc2ccco2)[n+]2ccccc2)cc1 | . | 2.0 | + | 75.9* | -1.1
COc1ccc(-c2csc(NNC3=NCCCCC3)n2)cc1 | . | -3.4 | i | 6.8 | -3.9
CN1CCC(N(C)S(=O)(=O)c2ccc(NC(=O)COc3ccc(Br)cc3Cl)cc2)CC1 | -84.3 | . | . | . | .
COc1ccc(CCc2ccc3ccccc3n2)cc1 | -0.7 | . | . | . | .
Cc1ccc(-n2c(C)nc3oc4ccccc4c(=O)c3c2=O)cc1 | -31.6 | -2.1 | + | 40.1* | -2.3
Oc1ccccc1C1Nc2cccc3cccc(c23)N1 | -0.4 | -0.6 | + | 94.7* | -1.9
Cc1cccn2c(=O)c3cc(C(=O)NCCc4ccccc4)sc3nc12 | -8.0 | -2.1 | i | 7.0 | 3.7
COc1ccc(N2CCN(Cc3nnnn3C3CCCCC3)CC2)cc1 | 2.0 | -3.3 | i | 2.9 | 0.9
CN(Cc1ccco1)S(=O)(=O)c1nnc(NC(=O)c2ccccc2Cl)s1 | 20.1 | -2.9 | . | . | 9.1*
C=CCO/N=C(/C)c1ccc(Oc2cnccn2)cc1 | 1.8 | -2.9 | + | 7.9* | 2.1
COc1ccc(CCN2CC(C(=O)NCCc3ncccc3C)CCC2=O)cc1 (stereo unspecified) | 4.0 | . | . | . | .
C=CCn1c2ccccc2c2nnc(SCC(N)=O)nc21 | 1.5 | -1.9 | i | 3.6 | 8.9*
CC(C)(C)OC(=O)N1CCC(C(=O)Nc2cccc(C(=O)N3CCOCC3)c2)CC1 | 11.0 | . | . | . | .
c1ccc2c(c1)nnn2Cc1nnc2sc(-c3ccc4c(c3)OCCO4)nn12 | 41.1* | -2.4 | i | -5.0 | -2.8
Cc1c(C(=O)OCc2ccccc2)[nH]c2c1C(=O)CC(c1ccco1)C2 (stereo unspecified) | 8.3 | -1.6 | + | 81.1 | -1.3
CC(=O)c1ccc2c(c1)Nc1ccccc1S2 | 7.3 | -3.4 | + | 66.7* | 0.3
NS(=O)(=O)c1ccc(CCNC(=O)C2Cc3ccccc3CN2C(=O)c2ccco2)cc1 (stereo unspecified) | 4.6 | -6.3 | i | 9.3 | -2.7
O=C(Nc1ccc(N2CCCCC2)cc1)c1cccnc1Cl | -17.0 | -2.6 | i | -6.7 | 0.3
FC(F)(F)c1cccc(-c2nc3nc(Cl)c(Cl)nc3[nH]2)c1 | -29.2 | -1.0 | + | ? | -0.3
SMILES | PABP1 MLLE inh | IMP-1 inh | PABP FP inh | eIF4H inh | VIM-2 inh
O=[N+]([O-])c1cccc(NC(=S)Nc2nc(-c3ccccc3Cl)cs2)c1 | 42.4* | -1.5 | i | 13.6 | -6.3
O=C(Nc1scc(-c2ccccc2)c1C(=O)O)c1ccco1 | -0.5 | 4.8* | i | -9.8 | -1.7
O=[N+]([O-])c1ccccc1CNc1ccc(F)c(Cl)c1 | -3.4 | 0.6 | + | 74.4 | 0.1
Cc1c(C(=O)Nc2ccc(F)cc2)c2ccccn2c1CCc1ccncc1 | 4.3 | -1.5 | i | 13.4 | -2.3
Cc1nn(CCO)c2ncc(C(=O)c3cc(F)ccc3O)cc12 | -13.7 | -3.0 | i | -7.1 | -0.7
O=C(CC(C(=O)O)c1cccc(Cl)c1)c1ccccc1 (stereo unspecified) | 15.6 | -0.3 | i | -7.3 | 10.6*
CCn1c(=NC(=O)CN2C(=O)CCC2=O)sc2c(OC)ccc(OC)c21 | -1.8 | 4.6* | i | -3.3 | -0.4
O=C1N(O)C2(C=CCCC2)/C(=N\O)C12CCCCC2 (stereo unspecified) | -2.7 | 1.4 | i | -9.3 | 10.4*
Cc1cccc(N2CCN(CC(=O)Nc3ccc(S(=O)(=O)N4CCOCC4)cc3)CC2)c1C | -2.9 | 4.5* | i | -2.0 | 1.9
O=C(O)c1cc(C(=O)O)cc(-c2ccc(/C=c3/sc4nc5ccccc5n4c3=O)o2)c1 | . | -2.4 | i | 55.8* | -2.1
c1ccc(C2Nc3cccc4cccc(c34)N2)cc1 | 13.2 | -2.7 | + | 86.1* | -1.3
CCN1CC2=C(OC(N)=C(C#N)C2c2cccs2)/C(=C\c2cccs2)C1 (stereo unspecified) | -52.0 | -1.8 | + | 97.6* | -0.2
COC(=O)c1[nH]c2cc(OC)ccc2c1NC(=O)CCN1CCN(c2ccccc2)CC1 | -12.7 | 0.4 | i | 1.0 | -2.8
CCOC(=O)c1sc(NC(=O)C(CC)Sc2nnc3c4ccccc4n(C(C)C)c3n2)nc1C (stereo unspecified) | 8.0 | -5.6 | i | -3.3 | -4.8
CCOC(=O)/C(=C/C=C1\Sc2cc(OCC)c(OCC)cc2N1CC)C(C)=O | i | 6.2* | i | ? | 6.8
CN(CCCNC(=O)CCC(=O)N1CCOc2ccccc21)Cc1ccccc1 | -8.3 | -4.9 | i | 4.0 | -3.3
O=C(NCc1ccc(Cl)s1)C1CCC(=O)N(CCc2cccc(F)c2)C1 (stereo unspecified) | 11.8 | -3.2 | i | -20.6 | 0.2
CCCc1cc(C(=O)OC)c(NC(=O)CCCC(=O)O)s1 | 2.1 | -5.9 | i | -9.0 | -4.9
COC(=O)c1[nH]c2ccc(Br)cc2c1NC(=O)CN1CCN(C2CCCCC2)CC1 | -112.1 | 3.0 | + | -11.6 | 1.1
Nc1ccc2c(O)cc(S(=O)(=O)O)cc2c1 | 48.6* | . | . | . | .
COc1cc(OC)cc(C(=O)NC2CCSC2=O)c1 (stereo unspecified) | -4.0 | -3.0 | i | -0.7 | -1.5
C=CCn1c2ccccc2c2nnc(SCC(=O)OC)nc21 | 1.2 | . | . | . | .
O=C(O)c1ccc(NC(=S)NC(=O)c2cccnc2)cc1 | 19.9 | -1.2 | i | -8.8 | 1.5
C[C@H](O)[C@H](O)[C@H]1CNc2nc(N)[nH]c(=O)c2N1 | 89.2* | . | . | . | .
O=[N+]([O-])c1cc([N+](=O)[O-])c2oc(-c3ccccc3)c(Br)c2c1O | 7.7 | -2.8 | i | -1.2 | -0.5
CNC(=S)NNC(=O)c1ccc(=O)n(Cc2cccc(C(F)(F)F)c2)c1 | -47.8 | -1.9 | i | -7.0 | -2.5

Bioassay records from PubChem.
